According to publication PMC3356098 (Frontiers in Endocrinology, 2012):

Biological target: RXFP2 (Homo sapiens, UniProt Q8WXD0)
Format: cell-based
Conditions: for agonist/antagonist character at RXFP2 (in words): cAMP reporter gene assay
How it was run: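 HEK-293T cells were co-transfected in 96-well format with RXFP2 and a pCRE–β-galactosidase reporter plasmid. They were exposed to increasing concentrations of test peptide for 6 h, then the medium was aspirated and the cells frozen at −80°C overnight before β-galactosidase was measured. Signals were normalised to the maximal native INSL3 response. Triplicates were run in three experiments, with pEC50 from a variable-slope sigmoidal fit.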

Chain of RXFP2 (Q8WXD0 whole entry): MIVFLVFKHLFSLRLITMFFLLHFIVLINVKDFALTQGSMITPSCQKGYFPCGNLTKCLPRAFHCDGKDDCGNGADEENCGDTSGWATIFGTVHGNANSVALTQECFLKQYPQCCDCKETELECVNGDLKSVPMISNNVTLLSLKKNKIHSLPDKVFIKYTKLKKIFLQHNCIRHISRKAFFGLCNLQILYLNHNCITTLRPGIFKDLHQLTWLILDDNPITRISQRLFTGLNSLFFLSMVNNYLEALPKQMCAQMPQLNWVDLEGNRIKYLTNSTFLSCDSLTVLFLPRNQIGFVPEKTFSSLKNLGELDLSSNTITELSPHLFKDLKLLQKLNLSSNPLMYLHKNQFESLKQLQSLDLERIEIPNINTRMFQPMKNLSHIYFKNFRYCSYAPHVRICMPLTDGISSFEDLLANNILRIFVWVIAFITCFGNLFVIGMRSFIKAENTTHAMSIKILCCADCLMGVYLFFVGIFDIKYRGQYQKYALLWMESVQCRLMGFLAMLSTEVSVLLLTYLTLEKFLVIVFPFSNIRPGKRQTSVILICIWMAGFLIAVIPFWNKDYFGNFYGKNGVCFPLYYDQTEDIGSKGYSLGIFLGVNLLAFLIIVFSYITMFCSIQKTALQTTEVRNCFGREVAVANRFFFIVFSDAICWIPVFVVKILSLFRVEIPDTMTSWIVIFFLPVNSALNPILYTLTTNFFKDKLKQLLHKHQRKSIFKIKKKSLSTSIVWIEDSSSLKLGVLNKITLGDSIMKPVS

CSCC[C@H](NC(=O)[C@H](CCC(=O)O)NC(=O)[C@@H]1CCCN1C(=O)[C@@H](NC(=O)[C@@H]1CCCN1)[C@@H](C)O)C(=O)N[C@@H](CCCNC(=N)N)C(=O)N[C@@H](CCC(=O)O)C(=O)N[C@@H](CCCCN)C(=O)N[C@@H](CC(C)C)C(=O)N[C@H]1CSSC[C@@H]2NC(=O)[C@@H](NC(=O)[C@H](CCCCN)NC(=O)[C@H](CC(N)=O)NC(=O)[C@H](C)NC(=O)[C@H](CC(C)C)NC(=O)[C@H](C)NC(=O)[C@H](CO)NC(=O)[C@H](Cc3ccc(O)cc3)NC(=O)[C@H](CC(C)C)NC(=O)[C@@H]3CCC(=O)N3)CSSC[C@H](NC(=O)CNC(=O)[C@H](C(C)C)NC(=O)[C@H](Cc3c[nH]cn3)NC2=O)C(=O)N[C@@H]([C@@H](C)O)C(=O)N[C@@H](CCCCN)C(=O)N[C@@H](CCCNC(=N)N)C(=O)N[C@@H](CO)C(=O)N[C@@H](CC(C)C)C(=O)N[C@@H](C)C(=O)N[C@@H](CCCNC(=N)N)C(=O)N[C@@H](Cc2ccccc2)C(=O)N[C@H](C(=O)O)CSSC[C@@H](C(=O)NCC(=O)NCC(=O)N2CCC[C@H]2C(=O)N[C@@H](CCCNC(=N)N)C(=O)N[C@@H](Cc2c[nH]c3ccccc23)C(=O)N[C@@H](CO)C(=O)N[C@H](C(=O)N[C@@H](CCC(=O)O)C(=O)N[C@@H](C)C(=O)O)[C@@H](C)O)NC(=O)[C@H](C(C)C)NC(=O)[C@H](CCCNC(=N)N)NC(=O)[C@H](C(C)C)NC(=O)[C@H](CC(C)C)NC(=O)[C@H](C)NC(=O)[C@H](CCCNC(=N)N)NC(=O)[C@H](C(C)C)NC(=O)[C@H](Cc2ccccc2)NC(=O)[C@H](Cc2c[nH]cn2)NC(=O)[C@H](Cc2c[nH]cn2)NC(=O)CNC1=O [H2-A/INSL3-B]
agonist/antagonist character at RXFP2 (in words): partial agonist

CSCC[C@H](NC(=O)[C@H](CCC(=O)O)NC(=O)[C@@H]1CCCN1C(=O)[C@@H](NC(=O)[C@@H]1CCCN1)[C@@H](C)O)C(=O)N[C@@H](CCCNC(=N)N)C(=O)N[C@@H](CCC(=O)O)C(=O)N[C@@H](CCCCN)C(=O)N[C@@H](CC(C)C)C(=O)N[C@H]1CSSC[C@@H]2NC(=O)[C@@H](NC(=O)[C@H](CC(C)C)NC(=O)[C@@H](NC(=O)[C@H](CCC(N)=O)NC(=O)[C@H](CC(C)C)NC(=O)[C@H](CC(=O)O)NC(=O)[C@@H]3CCC(=O)N3)[C@@H](C)O)CSSC[C@H](NC(=O)CNC(=O)[C@H](CC(=O)O)NC(=O)[C@H]([C@@H](C)O)NC2=O)C(=O)N[C@@H](CO)C(=O)N[C@@H](CCSC)C(=O)N[C@@H]([C@@H](C)O)C(=O)N[C@@H](CC(=O)O)C(=O)N[C@@H](CC(C)C)C(=O)N[C@@H](CO)C(=O)N[C@@H](C)C(=O)N[C@@H](CC(C)C)C(=O)N[C@H](C(=O)O)CSSC[C@@H](C(=O)NCC(=O)NCC(=O)N2CCC[C@H]2C(=O)N[C@@H](CCCNC(=N)N)C(=O)N[C@@H](Cc2c[nH]c3ccccc23)C(=O)N[C@@H](CO)C(=O)N[C@H](C(=O)N[C@@H](CCC(=O)O)C(=O)N[C@@H](C)C(=O)O)[C@@H](C)O)NC(=O)[C@H](C(C)C)NC(=O)[C@H](CCCNC(=N)N)NC(=O)[C@H](C(C)C)NC(=O)[C@H](CC(C)C)NC(=O)[C@H](C)NC(=O)[C@H](CCCNC(=N)N)NC(=O)[C@H](C(C)C)NC(=O)[C@H](Cc2ccccc2)NC(=O)[C@H](Cc2c[nH]cn2)NC(=O)[C@H](Cc2c[nH]cn2)NC(=O)CNC1=O [INSL5-A/INSL3-B]
agonist/antagonist character at RXFP2 (in words): high affinity antagonists
ability to stimulate cAMP activity in RXFP2 expressing cells (in concentrations up to 1 μM): unable to stimulate cAMP
